# An excerpt weighted towards active compounds, which were near 2.7% of everything screened.
# ASAP1 inh: inhibitors of human ASAP1 ArfGAP activity. inhibition, % at 16.5 µM. AID 624377. ASAP1-stimulated ARF1 GTP hydrolysis, GDP FP detection. 0.19% of 360,000 active; in the data active = inhibition above about 25%
# Target sequence (Q9ULH1 325-724 limits assumed): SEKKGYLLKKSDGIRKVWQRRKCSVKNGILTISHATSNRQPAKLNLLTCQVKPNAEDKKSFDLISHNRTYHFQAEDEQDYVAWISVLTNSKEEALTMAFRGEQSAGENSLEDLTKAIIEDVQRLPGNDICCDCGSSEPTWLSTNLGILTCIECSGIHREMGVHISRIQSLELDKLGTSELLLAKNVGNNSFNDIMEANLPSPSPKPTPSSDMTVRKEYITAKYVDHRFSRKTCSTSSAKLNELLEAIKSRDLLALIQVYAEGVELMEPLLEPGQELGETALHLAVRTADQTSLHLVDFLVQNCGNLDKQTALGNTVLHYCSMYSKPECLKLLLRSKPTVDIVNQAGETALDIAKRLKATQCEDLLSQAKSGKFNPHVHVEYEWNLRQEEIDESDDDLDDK
# ARFGAP1 inhibitor: inhibits rat ARF GTPase activating protein 1; AID 651572; inhibition, % at 16.5 µM; 0.26% of 360,000 active; Arfgap1-stimulated ARF1 GTP hydrolysis, GDP FP detection;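 active = inhibition above a per-plate limit, mean inhibition of low control wells plus 3 SD, cut at about 25% in these data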
# Target sequence (Q62848 1-136 limits assumed): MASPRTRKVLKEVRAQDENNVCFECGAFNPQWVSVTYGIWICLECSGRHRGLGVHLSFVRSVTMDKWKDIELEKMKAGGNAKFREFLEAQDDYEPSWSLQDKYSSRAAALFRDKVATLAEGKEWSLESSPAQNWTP
#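 system = rat Arfgap1 catalytic domain, aa 1-136 | technique = FP, GDP Alexa 633 tracer displaced from anti-GDP antibody, 620/688 nm | compound = one concentration, 16.5 µM, DMSO 1.26% | medium = HEPES-based buffer, pH 7.5 | timing = compound-enzyme preincubation 20 min, reaction 120 min, detection 60 min, 25 °C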
# sPLA2-III inh: Blocks human group III sPLA2 activity. Q9NZ20. QFRET BODIPY PC-A2 liposome hydrolysis, fluorescence. inhibition, % at 12.2 µM. 0.56% of 370,000 active. AID 743126;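 active = inhibition above mean plus 3 SD of compounds lying within the high and low control bounds, cut at about 19% in these data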
# bovine MsrA act: activates bovine MsrA enzyme. 0.3% of 360,000 active. purified bovine MsrA, absorbance read-out. activation, % at 10.6 µM. AID 602163; in the data active = activation above about 7.5%
# Rev-erbA mod: modulates human Rev-erb alpha binding to DNA | 0.79% of 370,000 active | AID 1259318 | activity, % at 10 µM | P20393 | Rev-erbα–FITC-DNA binding, fluorescence polarization, 90 min;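 active = activity above about 14%, limit read from the data; passing the limit was not always enough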
# MsrA inhibitor: inhibitors of bovine MsrA | AID 651718 | inhibition, % at 15.5 µM | 0.75% of 360,000 active | purified bovine MsrA, absorbance read-out; in the data active = inhibition above about 4.5%
# Rev-erbA confirm: confirmation of modulators of human Rev-erb alpha DNA binding | 61% of 3,000 active | Rev-erb alpha FITC-DNA binding, fluorescence polarization, 90 min | activation, % at 25 µM | shares compounds with Rev-erbA mod;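 active = activation at or above a set limit, or at least 3 SD above the negative control mean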
# RORg DNA counter: affects RORgamma DNA binding in a Rev-erb alpha counter-screen. AID 1259320. IC50, µM. shares compounds with Rev-erbA mod. purified RORgamma protein-FITC-DNA binding, fluorescence polarization. 8% of 910 active;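 active = Compounds whose fitted half-maximal concentration for disrupting protein-DNA binding is below 10 micromolar; the record names Rev-erb in its text, so the target is in doubt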
# Numbers stand for hits; i = inactive; nt = no result shown.
SMILES,ASAP1 inh,ARFGAP1 inhibitor,sPLA2-III inh,bovine MsrA act,Rev-erbA mod,MsrA inhibitor,Rev-erbA confirm,others
O=C1c2cccc3c(N4CCCCC4)ccc(c23)C(=O)N1CCO,i,i,i,i,47,i,33,RORg DNA counter=i
COc1ccc(-c2cc(C3CC3)nc(SCC(=O)c3cccs3)c2C#N)cc1,i,i,i,i,88,i,110,RORg DNA counter=i
CCN(CC)C(=O)CC[C@@H]1CC[C@]2(CCCN(S(=O)(=O)c3ccccc3)C2)O1,nt,nt,i,nt,i,nt,nt,
Cc1c(C(=O)Nc2ccncc2)sc2nc(-c3ccc(F)cc3)cn12,i,i,i,i,39,i,38,RORg DNA counter=i
CC(C)(C)c1cc(NC(=O)C2(C)CCN2C(=O)C2(c3ccccc3)CC2)no1 (stereo not drawn),i,i,i,i,i,i,nt,
COC(=O)[C@]1(CNC(=O)c2cc(F)ccc2F)CC(=O)N(C)[C@@H]1c1ccccc1,nt,nt,i,nt,i,nt,nt,
CCN(CC(=O)NCc1ccc(Cl)cc1)C(=O)c1ccc2cc(OC)ccc2c1,i,i,i,i,105,i,102,RORg DNA counter=i
O=[N+]([O-])c1ccc2c(c1)Cc1cc(F)ccc1-2,i,i,i,i,70,i,61,RORg DNA counter=i
O[C@H](CNC[C@@H](O)[C@H]1CCc2cc(F)ccc2O1)[C@@H]1CCc2cc(F)ccc2O1,nt,nt,nt,nt,i,nt,nt,
CC(=O)N1CC(C(=O)Nc2ccc3c(c2)OCO3)Oc2ccccc21 (stereo not drawn),i,i,i,i,i,i,nt,
CCOc1ccc(NC(=S)Nc2ccc(Br)cc2Cl)cc1,i,i,i,i,i,i,nt,
CCn1c2ccccc2c2cc(NC(=O)CSc3nnc(-c4cccc(Cl)c4)o3)ccc21,i,i,i,i,32,i,i,
COC(=O)Cn1c(=NC(=O)c2nc3ccccc3s2)sc2cc(S(C)(=O)=O)ccc21,i,i,i,nt,78,i,59,RORg DNA counter=1
CCOC(=O)N1CCN(C(=O)C[C@H]2C[C@@]3(C(=O)OC)C(=C[C@H](C(C)C)O[C@@H]3C3CC3)N(Cc3cccc4ccccc34)C2=O)CC1,nt,nt,i,nt,i,nt,nt,
CCCCCc1ccc(OCCCC[n+]2ccc(C)cc2)c(CCCCC)c1,i,i,i,i,21,i,25,
C[C@H]1[C@@H](OC(=O)N2CCOCC2)CC[C@@]23CCCN2C(=O)CCC[C@@H]13,nt,nt,i,nt,i,nt,nt,
CC(C)(C)C(=O)Nc1cc(S(=O)(=O)N2CCCCC2)ccc1N1CCCCC1,i,i,i,i,39,i,38,RORg DNA counter=i
CCN(CC)C(=O)CSc1nc(-c2ccccc2)ccc1C#N,i,i,i,i,i,i,nt,
CC(=O)c1sc(NC(=O)COc2ccc(Br)cc2)nc1C,i,i,i,i,43,i,49,RORg DNA counter=i
O=C1c2cccc3c(N4CCCCC4)ccc(c23)C(=O)N1c1cccc(O)c1,i,i,i,i,61,i,62,RORg DNA counter=i
COc1cc(OC)cc(-c2c(Sc3ccccc3)c3cc(-c4ccc(OC)c(F)c4)ccc3n2C)c1,i,i,i,i,21,i,37,RORg DNA counter=i
CCC(=O)c1cn(CC(=O)Nc2cccc(C)c2)c2ccccc12,i,i,i,i,52,i,45,RORg DNA counter=i
ON1C(c2ccc(Cl)cc2Cl)N(O)[C@H]2CCCC[C@H]21 (stereo partly drawn),i,i,i,i,i,i,nt,
CCCSc1cc(NCCOC(=O)CCC)c([N+](=O)[O-])c2nonc12,i,i,i,i,i,i,nt,
Nc1ccccc1SC(CC(=O)c1ccccc1)c1ccc([N+](=O)[O-])cc1 (stereo not drawn),i,i,i,i,i,i,nt,
SMILES,ASAP1 inh,ARFGAP1 inhibitor,sPLA2-III inh,bovine MsrA act,Rev-erbA mod,MsrA inhibitor,Rev-erbA confirm,others
O=C(Nc1ccon1)c1sc2cc(F)ccc2c1Cl,i,i,i,i,34,i,22,
Cc1cc(N2CCN(C/C=C/c3ccccc3)CC2)n2ncnc2n1,i,i,i,i,i,i,nt,
CC(=O)c1ccc(N2CCN(C(=S)Nc3cccc(F)c3)CC2)cc1,i,i,i,i,29,i,18,
CCc1noc(C)c1C(=O)Nc1nc2c(C)cccc2s1,i,i,i,i,i,i,nt,
COc1ccc(C(C)=O)cc1CSc1nc2ccccc2c(=O)n1-c1ccccc1,i,i,i,i,36,i,36,RORg DNA counter=i
O=C(COC(=O)c1ccccc1C(F)(F)F)NC(=O)NCc1ccco1,i,i,i,i,i,i,nt,
CCCC1(c2ccccc2)NC(=O)N(CC(=O)Nc2sc(-c3ccccc3)cc2C(=O)OCC)C1=O (stereo not drawn),i,i,i,i,56,i,50,RORg DNA counter=i
Cc1ccc(NP(=O)(c2ccc(N(C)C)cc2NC(=O)c2cccs2)N2CCOCC2)cc1 (stereo not drawn),i,i,i,i,24,i,i,
CCOC(=O)CSc1nc(N)c(C#N)c(-c2ccc(OCC)cc2)c1C#N,i,i,i,i,56,i,29,
Cc1ccccc1CN(C)CCS(=O)(=O)c1cc(Cl)ccc1Cl,i,i,i,i,16,i,i,
Cc1[nH]nc2nc(SCC(=O)NC3CCCCC3)n(-c3ccc(Br)cc3)c(=N)c12,i,i,i,i,64,i,65,RORg DNA counter=i
CCN(CC)C(=O)CC[C@H]1CC[C@]2(CCCN(Cc3ccc(OC)cc3)C2)O1,nt,nt,i,nt,i,nt,nt,
Cc1ccc2nc(N3CCN(S(=O)(=O)c4ccc(C)c(Cl)c4)CC3)c(C#N)cc2c1,i,i,i,i,189,i,145,RORg DNA counter=i
COc1ccc(N2C(=O)c3cccc4c(N(C)CCO)ccc(c34)C2=O)cc1,i,i,i,i,42,i,36,RORg DNA counter=i
Cc1nc(-c2cccc(S(=O)(=O)N3CC(C)OC(C)C3)c2)cs1 (stereo not drawn),i,i,i,i,i,i,nt,
CC(C)CCNC(=O)C1CCN(c2cncnc2)CC1,nt,nt,i,nt,i,nt,nt,
COc1ccc(C2Nc3ccccc3C(=O)N2Cc2ccc(C)o2)cc1COc1c(C)cccc1C (stereo not drawn),nt,nt,i,nt,i,nt,nt,
COc1ccc(N/C=C(\C=C\C#N)S(=O)(=O)c2ccccc2)cc1,i,i,i,i,22,i,i,
O=S1(=O)c2ccc(N3CCSCC3)cc2Oc2ccccc2CN1Cc1cn(Cc2cccc(C(F)(F)F)c2)nn1,nt,nt,i,nt,18,nt,i,
COc1ccc(Oc2cn[nH]c2-c2ccc(O)cc2O)cc1,i,i,i,i,i,i,nt,
CCc1cccc(NC(=O)Cn2c(=O)c3cccn3c3ccccc32)c1,i,i,i,i,28,i,i,
COc1cccc(C(=O)NCCCNC(=O)c2cccc(OC)c2)c1,i,i,i,i,i,i,nt,
CCOC(=O)c1ccc(Nc2cc(C)nc(-c3ccccc3O)n2)cc1,i,i,i,i,38,i,i,
